Columns and labels:
Influenza A virus = assay: Antiviral activity against Influenza A virus (A/Puerto Rico/8/34 (H1N1) infected in MDCK cells assessed as decrease in viral titer preincubated for 1 hr followed by viral infection and cultivated for 48 hrs followed by supernatant transferred to chicken erythrocyte for 1 hr followed by measuring ability to cause positive hemagglutination; assay type: functional, organism-based; details: A/Puerto Rico/8/1934(H1N1)
Outline: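 MDCK monolayers in MEM were pre-incubated with compound for 1 h at 37 °C, then infected with 10-fold virus dilutions (10⁻¹–10⁻⁶) and held 48 h at 37 °C, 5% CO₂. Supernatant was mixed with an equal volume of 1% chicken erythrocytes, 60 min at room temperature. Titre was taken from the highest dilution giving full agglutination (log₁₀ EID₅₀). Triplicate per concentration.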

[1] = Selectivity index, ratio of CC50 for HEK293T cells assessed as reduction in cell viability measured after 24 hrs by MTT assay to MIC for Escherichia coli ATCC 25922 assessed as bacterial growth inhibition by CLSI protocol based serial microdilution method; assay type: toxicity; details: human, read-out: Selectivity Index
[2] = Selectivity index, ratio of CC50 for HEK293T cells assessed as reduction in cell viability measured after 24 hrs by MTT assay to MIC for Citrobacter freundii ATCC 8090 assessed as bacterial growth inhibition by CLSI protocol based serial microdilution method; assay type: toxicity; details: human, read-out: Selectivity Index
Candida albicans [3] = assay: Antifungal activity against Candida albicans CEMTC 34 assessed as fungal growth inhibition by CLSI protocol based serial microdilution method; assay type: functional
Outline: (§1)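 Candida albicans grown in Sabouraud dextrose broth with two-fold serial compound dilutions from water stocks; final inoculum about 5 × 10⁵ CFU/mL. Incubated at 37 °C with orbital shaking (580 rpm). MIC is the lowest concentration preventing growth, by absorbance at 595 nm. MFC is the lowest concentration with no visible growth. Duplicates in two separate experiments.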

[4] = Selectivity index, ratio of CC50 for HEK293T cells assessed as reduction in cell viability measured after 24 hrs by MTT assay to MIC for Proteus vulgaris ATCC 6380 assessed as bacterial growth inhibition by CLSI protocol based serial microdilution method; assay type: toxicity; details: human, read-out: Selectivity Index
[5] = Cytotoxicity against MDCK cells assessed as cell death incubated for 48 hrs by MTT assay; assay type: cell-based, Canis lupus familiaris; details: dog
Pseudomonas aeruginosa [6] = assay: Antibacterial activity against Pseudomonas aeruginosa ATCC 9027 assessed as concentration required to inhibit visible growth by CLSI protocol based serial microdilution method; assay type: functional
Staphylococcus aureus [7] = assay: Antibacterial activity against […] Staphylococcus aureus ATCC 25923 assessed as concentration required to inhibit visible growth by CLSI protocol based serial microdilution method; assay type: functional
Citrobacter freundii [8] = assay: Antibacterial activity against Citrobacter freundii ATCC 8090 assessed as bacterial growth inhibition by CLSI protocol based serial microdilution method; assay type: functional
Pseudomonas aeruginosa [9] = assay: Antibacterial activity against Pseudomonas aeruginosa ATCC 9027 assessed as bacterial growth inhibition by CLSI protocol based serial microdilution method; assay type: functional
Escherichia coli [10] = assay: Antibacterial activity against Escherichia coli ATCC 25922 assessed as concentration required to inhibit visible growth by CLSI protocol based serial microdilution method; assay type: functional
[11] = Selectivity index, ratio of CC50 for HEK293T cells assessed as reduction in cell viability measured after 24 hrs by MTT assay to MIC for Candida albicans CEMTC 34 assessed as bacterial growth inhibition by CLSI protocol based serial microdilution method; assay type: toxicity; details: human, read-out: Selectivity Index
Outline: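 SI = CC₅₀ (HEK293T) / MIC. HEK293T cells were seeded at 20,000/well overnight, then exposed to 10–250 µg/mL in IMDM with 10% FBS for 24 h. MTT was added for 4 h, solubilised with SDS-HCl, and read at 570 nm; duplicates, ≥2 independent runs. MIC came from two-fold dilutions in Sabouraud dextrose broth at ~5 × 10⁵ CFU/mL, 37 °C with shaking, read at 595 nm, in duplicate.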

Enterococcus faecalis [12] = assay: Antibacterial activity against Enterococcus faecalis ATCC 51299 assessed as concentration required to inhibit visible growth by CLSI protocol based serial microdilution method; assay type: functional
[13] = Selectivity index, ratio of CC50 for HEK293T cells assessed as reduction in cell viability measured after 24 hrs by MTT assay to MIC for Pseudomonas aeruginosa ATCC 9027 assessed as bacterial growth inhibition by CLSI protocol based serial microdilution method; assay type: toxicity; details: human, read-out: Selectivity Index
Escherichia coli [14] = assay: Antibacterial activity against Escherichia coli ATCC 25922 assessed as bacterial growth inhibition by CLSI protocol based serial microdilution method; assay type: functional
[15] = Cytotoxicity against HEK293T cells assessed as reduction in cell viability measured after 24 hrs by MTT assay; assay type: cell-based, HEK-293T; details: human
Outline: (§2)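 HEK293T or MCF-7 cells in IMDM with 10% FBS, seeded at 20,000 per well and grown overnight. Compounds at […] in fresh medium for 24 h at 37 °C, 5% CO₂. MTT then added for 4 h, precipitate dissolved overnight in SDS-HCl, absorbance read at 570 nm. Viability expressed relative to untreated cells, giving CC₅₀. Duplicate wells, at least two independent repeats.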

Citrobacter freundii [16] = assay: Antibacterial activity against Citrobacter freundii ATCC 8090 assessed as concentration required to inhibit visible growth by CLSI protocol based serial microdilution method; assay type: functional
Staphylococcus aureus [17] = assay: Antibacterial activity against […] Staphylococcus aureus ATCC 25923 assessed as bacterial growth inhibition by CLSI protocol based serial microdilution method; assay type: functional
Proteus vulgaris [18] = assay: Antibacterial activity against Proteus vulgaris ATCC 6380 assessed as concentration required to inhibit visible growth by CLSI protocol based serial microdilution method; assay type: functional
Salmonella typhimurium [19] = assay: Antibacterial activity against Salmonella enterica ATCC 14028 assessed as concentration required to inhibit visible growth by CLSI protocol based serial microdilution method; assay type: functional, Salmonella enterica subsp. enterica serovar Typhimurium
Salmonella typhimurium [20] = assay: Antibacterial activity against Salmonella enterica ATCC 14028 assessed as bacterial growth inhibition by CLSI protocol based serial microdilution method; assay type: functional, Salmonella enterica subsp. enterica serovar Typhimurium
Enterococcus faecalis [21] = assay: Antibacterial activity against Enterococcus faecalis ATCC 51299 assessed as bacterial growth inhibition by CLSI protocol based serial microdilution method; assay type: functional
Candida albicans [22] = assay: Antifungal activity against Candida albicans CEMTC 34 assessed as concentration required to inhibit visible growth by CLSI protocol based serial microdilution method; assay type: functional; outline: as §1
[23] = Selectivity index, ratio of CC50 for MDCK cells to EC50 for Influenza A virus (A/Puerto Rico/8/34 (H1N1)) infected in MDCK cells; assay type: toxicity, cell-based; details: dog, read-out: Ratio CC50/EC50
Outline: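 Ratio of CC₅₀ to EC₅₀, both in MDCK cells, with cytotoxicity run in parallel with the antiviral assay. EC₅₀ is the concentration halving virus production (0.3 log₁₀ EID₅₀ titre drop). It was obtained after 1 h compound pre-incubation, infection, 48 h at 37 °C, and hemagglutination read-out with 1% chicken erythrocytes.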

[24] = Selectivity index, ratio of CC50 for HEK293T cells assessed as reduction in cell viability measured after 24 hrs by MTT assay to MIC for Staphylococcus aureus ATCC 25923 assessed as bacterial growth inhibition by CLSI protocol based serial microdilution method; assay type: toxicity; details: human, read-out: Selectivity Index
Proteus vulgaris [25] = assay: Antibacterial activity against Proteus vulgaris ATCC 6380 assessed as bacterial growth inhibition by CLSI protocol based serial microdilution method; assay type: functional
[26] = Selectivity index, ratio of CC50 for HEK293T cells assessed as reduction in cell viability measured after 24 hrs by MTT assay to MIC for Salmonella enterica ATCC 14028 assessed as bacterial growth inhibition by CLSI protocol based serial microdilution method; assay type: toxicity; details: human, read-out: Selectivity Index
[27] = Cytotoxicity against human MCF7 cells assessed as reduction in cell viability measured after 24 hrs by MTT assay; assay type: cell-based; outline: as §2
[28] = Selectivity index, ratio of CC50 for HEK293T cells assessed as reduction in cell viability measured after 24 hrs by MTT assay to MIC for Enterococcus faecalis ATCC 51299 assessed as bacterial growth inhibition by CLSI protocol based serial microdilution method; assay type: toxicity; details: human, read-out: Selectivity Index

Row | SMILES | EC50 (Influenza A virus) [µg/mL] | selectivity ratio at 24 h [1] | selectivity ratio at 24 h [2] | MIC (Candida albicans [3]) [µg/mL] | selectivity ratio at 24 h [4] | CC50 at 48 h [5] [µg/mL] | MBC (Pseudomonas aeruginosa [6]) [µg/mL] | MBC (Staphylococcus aureus [7]) [µg/mL] | MIC (Citrobacter freundii [8]) [µg/mL] | MIC (Pseudomonas aeruginosa [9]) [µg/mL] | MBC (Escherichia coli [10]) [µg/mL] | selectivity ratio at 24 h [11] | MBC (Enterococcus faecalis [12]) [µg/mL] | selectivity ratio at 24 h [13] | MIC (Escherichia coli [14]) [µg/mL] | CC50 at 24 h [15] [µg/mL] | MBC (Citrobacter freundii [16]) [µg/mL] | MIC (Staphylococcus aureus [17]) [µg/mL] | MBC (Proteus vulgaris [18]) [µg/mL] | MBC (Salmonella typhimurium [19]) [µg/mL] | further results
1 | CCCCCCCCCCCC[N+]12CC[N+](Cc3cccc(C[N+]45CC[N+](CCCCCCCCCCCC)(CC4)CC5)c3)(CC1)CC2 | 1.3 | 10 | 10 | 12.5 | < 1 | 8.4 | 3.1 | 1.6 | 1.6 | 1.6 | 3.1 | 1 | 1.6 | 10 | 1.6 | 16 | 3.1 | 0.6 | 25 | 3.1 | MIC (Salmonella typhimurium [20]): 1.6 µg/mL; MIC (Enterococcus faecalis [21]): 1.6 µg/mL; MFC (Candida albicans [22]): 12.5 µg/mL; selectivity ratio [23]: 6; selectivity ratio at 24 h [24]: 27; MIC (Proteus vulgaris [25]): 25 µg/mL; selectivity ratio at 24 h [26]: 10; CC50 at 24 h [27]: 17 µg/mL; selectivity ratio at 24 h [28]: 10
2 | CCCCCCCCCCCC[N+]12CC[N+](CCCC[N+]34CC[N+](CCCCCCCCCCCC)(CC3)CC4)(CC1)CC2 | > 3 | 3 | 3 | 6.3 | < 1 | 6.8 | 3.1 | 1.2 | 1.6 | 1.6 | 3.1 | < 1 | 1.6 | 3 | 1.6 | 4 | 1.6 | 0.6 | > 100 | 3.1 | MIC (Salmonella typhimurium [20]): 1.6 µg/mL; MIC (Enterococcus faecalis [21]): 1.6 µg/mL; MFC (Candida albicans [22]): 6.3 µg/mL; selectivity ratio [23]: < 2; selectivity ratio at 24 h [24]: 7; MIC (Proteus vulgaris [25]): 25 µg/mL; selectivity ratio at 24 h [26]: 3; CC50 at 24 h [27]: 4 µg/mL; selectivity ratio at 24 h [28]: 3
3 | CCCCCCCCCCCC[N+]12CC[N+](C/C=C/C[N+]34CC[N+](CCCCCCCCCCCC)(CC3)CC4)(CC1)CC2 | 2.6 | 3 | 6 | 12.5 | < 1 | 6.8 | 3.1 | 1.6 | 1.6 | 1.6 | 3.1 | < 1 | 1.6 | 6 | 3.1 | 10 | 3.1 | 1.2 | > 100 | 3.1 | MIC (Salmonella typhimurium [20]): 16 µg/mL; MIC (Enterococcus faecalis [21]): 1.6 µg/mL; MFC (Candida albicans [22]): 12.5 µg/mL; selectivity ratio [23]: 3; selectivity ratio at 24 h [24]: 8; MIC (Proteus vulgaris [25]): 100 µg/mL; selectivity ratio at 24 h [26]: 6; CC50 at 24 h [27]: 8 µg/mL; selectivity ratio at 24 h [28]: 6
4 | CCCCCCCCCCCC[N+]12CC[N+](CCCCC[N+]34CC[N+](CCCCCCCCCCCC)(CC3)CC4)(CC1)CC2 | 2.4 | 5 | 5 | 6.3 | < 1 | 9.7 | 6.3 | 1.2 | 1.6 | 3.1 | 3.1 | 1 | 1.6 | 2 | 1.6 | 7.5 | 3.1 | 0.6 | > 100 | 3.1 | MIC (Salmonella typhimurium [20]): 1.6 µg/mL; MIC (Enterococcus faecalis [21]): 1.6 µg/mL; MFC (Candida albicans [22]): 12.5 µg/mL; selectivity ratio [23]: 4; selectivity ratio at 24 h [24]: 13; MIC (Proteus vulgaris [25]): > 100 µg/mL; selectivity ratio at 24 h [26]: 5; CC50 at 24 h [27]: 7 µg/mL; selectivity ratio at 24 h [28]: 5

From ChEMBL document CHEMBL4715780, “Biological evaluation of tetracationic compounds based on two 1,4-diazabicyclo[2.2.2]octane moieties connected by different linkers” (Bioorg Med Chem, 2016)
